# MT1-MMP act inh = blocks activation of human MT1-MMP; HT1080 RFP-PRO-GFP cells, GFP/RFP ratio fluorescence, overnight; percent of plate control window, DMSO zero; GFP/RFP ratio change, % at 20 µM; 360,000 compounds, 0.061% hits; AID 651647;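 active = GFP/RFP ratio change of at least 30% with cell ATP level not reduced by more than half and red fluorescence within 50% of control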
#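 Material – HT1080 RFP-PRO-GFP cells · Control set – DMSO wells and RFP-L50D-GFP cells · Incubation – overnight cell settling, then overnight compound exposure, 37 °C, 5% CO2 · Compound dosing – single-point 20 µM compound, 1% DMSO · Read-out – GFP/RFP fluorescence ratio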
# iPSC survival up = hiPSC single-cell survival enhancement. ATPlite luminescence; 100% = ROCK inhibitor wells, 0% = DMSO. survival enhancement, % at 20 µM. 360,000 compounds, 0.044% hits. AID 602274; in the data active = survival enhancement above about 18%;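 note: cells exposed to compounds for 16 hours before the ATP read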
# DAGLB inhibitor = blocks human DAGLB lipase activity | Q8NCG7 | inhibition, % at 5.17 µM | HEK293T DAGLB membrane lysate, EnzChek fluorogenic substrate | 340,000 compounds, 0.059% hits; in the data active = inhibition above about 34%;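 note: 0% = enzyme with vehicle and 100% = wells lacking enzyme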
# Target sequence (Q8NCG7 whole entry, looked up): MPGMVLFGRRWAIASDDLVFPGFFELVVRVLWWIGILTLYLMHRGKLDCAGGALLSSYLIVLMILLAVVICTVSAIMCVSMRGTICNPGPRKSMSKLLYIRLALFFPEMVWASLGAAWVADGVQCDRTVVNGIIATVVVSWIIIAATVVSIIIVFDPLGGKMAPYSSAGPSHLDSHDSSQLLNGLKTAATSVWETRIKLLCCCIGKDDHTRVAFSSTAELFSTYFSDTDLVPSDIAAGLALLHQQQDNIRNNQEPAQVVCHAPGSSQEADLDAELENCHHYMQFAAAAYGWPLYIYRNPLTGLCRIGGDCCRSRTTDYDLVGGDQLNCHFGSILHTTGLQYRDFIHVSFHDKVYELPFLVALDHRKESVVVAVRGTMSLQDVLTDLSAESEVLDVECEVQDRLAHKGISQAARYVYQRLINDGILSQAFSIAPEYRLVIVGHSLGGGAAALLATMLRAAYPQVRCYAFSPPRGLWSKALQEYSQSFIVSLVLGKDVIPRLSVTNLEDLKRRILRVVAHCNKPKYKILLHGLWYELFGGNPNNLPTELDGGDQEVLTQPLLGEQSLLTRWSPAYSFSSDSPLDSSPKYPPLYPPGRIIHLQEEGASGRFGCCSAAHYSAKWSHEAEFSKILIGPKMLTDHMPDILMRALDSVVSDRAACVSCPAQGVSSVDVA
# FAS TE block = inhibitors of human fatty acid synthase thioesterase domain | recombinant FAS-TE, OMFH fluorogenic substrate, fluorescence endpoint | inhibition, % at 15 µM | 360,000 compounds, 0.67% hits | AID 602261;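 active = compounds whose normalised, plate-corrected inhibition of enzyme fluorescence in the single-dose primary screen is 50% or more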;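 note: 0% = DMSO with enzyme and 100% = substrate without enzyme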
# SKN-1 inh = C. elegans SKN-1 inhibition; C. elegans VP596 Pgst-4::GFP/RFP ratio, acrylamide-induced, 24 h; inhibition, % at 21.8 µM; 360,000 compounds, 0.49% hits;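 active = interference check ratio from 0.5 to 1.5 plus GFP to RFP signal ratio inhibition reaching or exceeding a fixed threshold, cut at about 30% in these data, passing the limit was not always enough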
# Starred values were filed as active, the others as inactive; x = not tested or not shown. Hits are enriched below; roughly 1.3% of the tested compounds scored in any of these assays.
SMILES,MT1-MMP act inh,iPSC survival up,DAGLB inhibitor,FAS TE block,SKN-1 inh
O=C(C[C@@H]1C=C[C@H](NS(=O)(=O)c2ccccc2F)[C@@H](CO)O1)NCCCN1CCOCC1,-2,x,x,x,3
FC(F)(F)c1ccc(-c2nc3ccccc3s2)cc1,3,-1,x,0,9
CC(=O)c1ccc(N2CCN(C(=S)Nc3ccc(Oc4ccccc4)cc3)CC2)cc1,-10,-1,-1,17,26
O=S(=O)(/N=C(\c1ccccc1)N1CCOCC1)c1ccc(Cl)cc1,-2,-1,0,-4,11
Cc1nc(C(F)(F)F)ccc1C(=O)N1CCC1(C)C(=O)NCc1ccc(Cl)cc1 (centres undefined),3,-1,x,3,-1
Cc1[nH]c2ccccc2c1C(=O)CSC(=S)N1CCCCC1,0,-2,-4,15,17
COc1ccc(NC(=O)CSCC(=O)Nc2ccccc2C(=O)N2CCCCC2)cc1,-2,0,2,-6,-8
CN1C(=O)C(N=Nc2ccc([N+](=O)[O-])cc2)SC1=S (centres undefined),0,-2,4,0,96*
Cc1nnc(SCCn2c(Br)nc3c2c(=O)n(C)c(=O)n3C)s1,12,-1,0,-5,-9
Cc1ccc(N/C=C/C(=O)c2cccs2)cc1C,-1,-2,x,19,39*
CCCS(=O)(=O)NC(=O)C1(C)CCCN(C(=O)c2cc(OC)c(OC)c(OC)c2)C1 (centres undefined),3,-1,x,-10,5
Brc1ccc(-c2csc(N/N=C/c3ccco3)n2)cc1,2,0,-1,15,65*
COc1cccc(CN2CCC2(C)C(=O)Nc2ccc3c(c2)OCO3)c1F (centres undefined),-1,2,x,10,17
Clc1cccc(-c2nc3ccc(Br)cn3c2Cc2ccccc2)c1,-3,0,x,3,36*
CC(=O)N=c1c(C#N)cc2c(=O)n3ccccc3nc2n1Cc1ccccc1,-5,-1,1,54*,8
CC1(C(=O)NS(=O)(=O)c2ccc(C#N)cc2)CCN1C(=O)Cc1ccccc1Cl (centres undefined),1,-2,x,-4,29
Cc1cc(C(F)(F)F)n2ncc(-c3ccc(F)cc3)c2n1,-5,-4,-3,-6,40*
O=C1NC[C@H](CCCCN2C[C@H](Cc3ccc(O)cc3)N(CCc3ccccc3)C(=O)C2=O)N(CC2CCCCC2)C1=O,2,0,x,-7,9
CC(=O)Nc1c(NC(=O)CC#N)[nH]c2c(c1=O)c(=O)n(C)c(=O)n2C,-7,-3,0,-7,8
Oc1ccc2c(c1)OCC1(O)Cc3cc(O)c(O)cc3C21 (centres undefined),3,-4,1,-18,65
CCOC(=O)c1nc2c(ccc3ccccc32)cc1C,-9,0,x,26,11
COC(=O)[C@]12CCCCC=C1N(Cc1ccco1)C(=O)[C@H](CC(=O)NCCCN1CCCC1=O)C2,3,2,x,-10,-1
O=C(NCCO)c1ccc(-c2cnc3cccnn23)cc1,-7,2,x,-3,27
O=C(Nc1ccc(F)cc1)C(c1cc2ccccc2o1)N1CCN(CC(=O)N2CCCC2)CC1 (centres undefined),2,x,x,x,24
COc1ccc(C2CC(c3ccccc3)=NN2C(=O)c2cccs2)cc1 (centres undefined),-8,-2,-2,30,37*
SMILES,MT1-MMP act inh,iPSC survival up,DAGLB inhibitor,FAS TE block,SKN-1 inh
c1ccc(-c2ccc(-c3nc(-c4cccnc4)no3)cc2)cc1,-7,-2,-1,22,43*
CCn1cc(C(=O)NCc2ccccc2OC)c(=O)c2cc(S(=O)(=O)N(C)C)ccc21,0,1,-3,16,10
CSCCC(C(=O)Nc1c(C)cccc1C)N1CCC(Cc2ccccc2)CC1 (centres undefined),-6,2,x,26,0
COc1ccccc1CNC(=O)C1CCN(C(=O)N(C)C)CC1,1,1,1,-6,35*
COc1ccc(C(Nc2ccccn2)c2c(NC(=O)c3ccco3)sc(C)c2C)cc1 (centres undefined),-9,-3,5,32,9
CC1CCCN(C(=O)c2ccncc2)C1 (centres undefined),3,-1,-3,-6,35*
Fc1ccc(CSc2nnc(-c3cccs3)o2)cc1,6,3,-9,10,58*
CN(C(=O)CSCC(=O)Nc1ccc(Cl)cc1)C1CCCCC1,5,2,-2,4,37*
O=C(O)COc1ccc(-c2nccc(-c3ccccn3)n2)cc1,6,4,1,-3,-4
CCOC(=O)C(Cc1cc(C(C)=O)ccc1OCC)C(=O)OCC,3,5,-7,-4,38*
COCC(=O)Nc1sc2c(c1C(=O)OC)CCCC2,-69,-2,-2,7,34*
CCn1c2ccccc2c2cc(NC(=O)CSc3nnc(-c4cccc(OC)c4)n3N)ccc21,1,-1,1,0,20
NC(=O)c1ccc(NC(=O)CCC(=O)c2cccs2)cc1,-2,62*,2,-7,-2
CCCCN(C(=O)CC1CCCC1)c1c(N)n(Cc2ccccc2)c(=O)[nH]c1=O,0,-2,2,-3,7
CCOC(=O)c1sc(NC(=O)CN2CC(C)OC(C)C2)nc1C (centres undefined),-1,-1,-2,-6,35*
CN1/C(=C\C(=O)c2ccco2)C(C)(C)c2ccccc21,62,-2,-5,-13,81
Cc1cccc(Nc2nc(-c3cccs3)cs2)n1,-13,-1,-4,20,36*
CC1(C)Cc2c(C#N)c(SCC(=O)c3ccccc3)nc(N3CCOCC3)c2CS1,-14,20*,-6,24,16
CC(C)(C)NC(=O)CN(C(=O)CCC(=O)Nc1nccs1)c1cccc(C(F)(F)F)c1,-3,0,2,2,35*
CCOc1ccc2c(=O)c(Oc3ccccc3OCC)coc2c1,-7,7,-1,0,36*
Clc1ccc(N2CCN(c3ccnc(Cl)n3)CC2)cc1,6,0,0,13,57*
O=C(NCc1ccc(Cl)cc1)c1ccc(-c2ccc(F)c(F)c2)c2ccoc12,2,2,x,23,36*
Cn1c(/C(C#N)=C(\O)c2ccc([N+](=O)[O-])s2)nc2ccccc21,4,0,-2,-7,40*
COc1ccc(NC(=O)N(C)C[C@H]2Oc3c(NC(=O)Nc4ccc(C(F)(F)F)cc4)cccc3C(=O)N([C@H](C)CO)C[C@@H]2C)cc1,8,3,3,62*,6
COc1ccc(/C=N/Nc2nc(Nc3ccccc3)nc(N3CCCCC3)n2)cc1OC,8,-2,-5,23,37*
SMILES,MT1-MMP act inh,iPSC survival up,DAGLB inhibitor,FAS TE block,SKN-1 inh
COc1ccc(S(=O)(=O)N2CC(C(=O)O)Oc3ccccc32)cc1 (centres undefined),-3,0,-3,-3,31*
CNc1ccc(C=C2C=Cc3ccccc32)cc1,-2,-3,3,30,82*
O=C(Nc1ccc(N2C(=O)C3C4C=CC(C4)C3C2=O)cc1Cl)c1cccs1 (centres undefined),4,-2,5,-3,0
COCCNC(=O)c1ccc(-c2cn[nH]c2)c2ccoc12,3,31*,x,-2,9
CCOC(=O)Nc1cccc2c1-c1ccc([N+](=O)[O-])cc1C2=O,-4,0,3,1,40*
Cc1cc(O)c(C(C)C)cc1NC(=O)Nc1ccc([N+](=O)[O-])cc1,-1,-1,1,8,44*

# Compound activity as filed in PubChem BioAssay.
